# Rin1-Abl PPI inh – inhibitors of Rin1-Abl protein binding, primary screen, biochemical, TR-FRET. Tyrosine-protein kinase ABL1 (Homo sapiens) + Ras and Rab interactor 1 (Homo sapiens), …. inhibition, % at 7.35 µM. 360,000 tested, 0.4% active; in the data active means inhibition above about 5%, passing the limit was not always enough
# Apaf-1 inh – inhibitors of human Apaf-1 apoptosome, primary screen, biochemical, DEVD-Rh110 fluorescence, uHTS; Apoptotic protease-activating factor 1 (Homo sapiens), O14727; reconstituted apoptosome caspase-3 activity; inhibition, % at 20 µM; 330,000 tested, 0.71% active; AID 489030, 2010; active means inhibition of at least 40% at 20 µM;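 further: plate controls were DMSO wells for no effect and DEVD-CHO caspase inhibitor wells for full effect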
# Target sequence (O14727 whole entry, looked up): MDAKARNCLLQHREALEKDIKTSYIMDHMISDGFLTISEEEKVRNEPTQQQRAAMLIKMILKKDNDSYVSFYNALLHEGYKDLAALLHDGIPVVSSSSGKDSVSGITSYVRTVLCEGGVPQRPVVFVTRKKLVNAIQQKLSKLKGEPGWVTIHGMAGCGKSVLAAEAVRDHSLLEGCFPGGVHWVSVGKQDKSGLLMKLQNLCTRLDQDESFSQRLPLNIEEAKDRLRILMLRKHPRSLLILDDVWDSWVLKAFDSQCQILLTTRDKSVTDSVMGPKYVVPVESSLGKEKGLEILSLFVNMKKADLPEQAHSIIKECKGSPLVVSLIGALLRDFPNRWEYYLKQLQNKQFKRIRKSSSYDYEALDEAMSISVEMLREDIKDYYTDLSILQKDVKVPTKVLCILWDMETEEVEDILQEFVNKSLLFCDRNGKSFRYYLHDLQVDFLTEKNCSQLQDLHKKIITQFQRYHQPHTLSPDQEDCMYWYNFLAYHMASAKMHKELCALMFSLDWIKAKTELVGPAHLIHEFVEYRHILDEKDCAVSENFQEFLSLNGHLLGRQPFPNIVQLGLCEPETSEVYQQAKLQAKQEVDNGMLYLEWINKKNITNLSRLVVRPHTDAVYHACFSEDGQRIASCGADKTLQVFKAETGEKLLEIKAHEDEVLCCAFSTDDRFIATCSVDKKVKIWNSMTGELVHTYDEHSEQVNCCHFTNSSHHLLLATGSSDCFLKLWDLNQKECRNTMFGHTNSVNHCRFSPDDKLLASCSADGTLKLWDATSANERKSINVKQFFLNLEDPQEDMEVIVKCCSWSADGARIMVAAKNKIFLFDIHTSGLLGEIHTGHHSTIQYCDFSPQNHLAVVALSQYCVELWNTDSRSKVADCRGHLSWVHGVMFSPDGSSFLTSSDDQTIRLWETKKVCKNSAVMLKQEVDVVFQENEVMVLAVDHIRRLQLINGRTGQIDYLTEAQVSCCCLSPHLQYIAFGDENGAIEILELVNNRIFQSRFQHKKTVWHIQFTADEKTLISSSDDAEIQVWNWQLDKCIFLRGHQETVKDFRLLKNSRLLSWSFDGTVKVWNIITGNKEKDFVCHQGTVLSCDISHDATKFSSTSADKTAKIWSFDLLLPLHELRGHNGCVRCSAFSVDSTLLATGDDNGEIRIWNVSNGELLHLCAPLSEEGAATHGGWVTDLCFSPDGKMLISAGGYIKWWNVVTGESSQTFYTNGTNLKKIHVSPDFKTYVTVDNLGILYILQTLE
#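 System: Apoptosome proteins | Medium: Hepes pH 7.5 with detergent and BSA | Also added: Cytochrome c trigger plus (Z-DEVD)2-Rh110 caspase-3 substrate | Incubation: 30 min compound preincubation, 50 min activation, room temperature | Detection: Rhodamine 110 fluorescence at Ex 480/Em 540 nm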
# UBC13 inh – UBC13 polyubiquitin chain formation inhibitors, primary screen, biochemical, TR-FRET, uHTS; inhibition, % at 20 µM; 330,000 tested, 0.47% active; Ubiquitin-conjugating enzyme E2 N (Homo sapiens), P61088; in the data active means inhibition above about 45%, passing the limit was not always enough
# PAD4 FP inh – human PAD4 inhibitors, primary screen, biochemical, fluorescence polarization, 1536-well format; Protein-arginine deiminase type-4 (Homo sapiens), Q9UM07; recombinant PAD4, RCA probe fluorescence polarization; inhibition, % at 6.36 µM; 330,000 tested, 0.41% active;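 active means percent inhibition above a cutoff equal to the mean of all tested compounds plus 3 SD, cut at about 15% in these data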;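 further: 0% = PAD4 with RCA probe and DMSO and 100% = probe without PAD4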
# GSTO1 inh – inhibitors of recombinant GSTO1, primary screen, counter-screen for RBBP9 inhibitor project, biochemical, fluorescence polarization; Glutathione S-transferase omega-1 (Homo sapiens), P78417; activity-based probe fluorescence polarization; inhibition, % at 5.96 µM; 300,000 tested, 1.1% active; AID 1974, 2009;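 active means inhibition above the campaign mean inhibition plus 3 SD, cut at about 35% in these data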;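 further: 0% = GSTO1-1 with DMSO and 100% = wells lacking GSTO1-1 enzyme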
# UBC9 SUMO inh – inhibitors of in vitro SUMOylation cascade, primary screen, biochemical, HTRF, uHTS; SUMO-conjugating enzyme UBC9 (Homo sapiens), P63279; HTRF SUMOylation assay, SAE1/SAE2 + UBC9; inhibition, % at 35 µM; 290,000 tested, 0.36% active; AID 2006, 2009; in the data active means inhibition above about 50%, passing the limit was not always enough
# GSTO1 confirm – GSTO1 inhibitor hit confirmation, counter-screen for RBBP9 inhibitor project, biochemical, fluorescence polarization, triplicate. 2,400 tested, 54% active. recombinant GSTO1, probe fluorescence polarization. inhibition, % at 5.96 µM. shares compounds with GSTO1 inh;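 active means inhibition above the primary screen's cutoff, its mean inhibition plus 3 SD, cut at about 35% in these data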;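 further: loss of polarization as inhibitors block binding of rhodamine sulfonate ester activity probe; 0% = GSTO1 with DMSO and 100% = wells lacking GSTO1 enzyme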
# PAD4 FP conf – human PAD4 inhibitors, confirmation, biochemical, fluorescence polarization; inhibition, % at 6.36 µM; recombinant PAD4, RCA probe fluorescence polarization; shares compounds with PAD4 FP inh; 1,200 tested, 28% active;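 active means mean inhibition across replicates above the hit cutoff set by the earlier primary screen, cut at about 15% in these data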;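 further: inhibitors block active-site labeling by the probe so polarization falls; 0% = PAD4 with probe and DMSO and 100% = probe without PAD4 enzyme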
# Apaf-1 inh conf – Apaf-1 inhibitors, single-dose retest, confirmation, biochemical, fluorescence, DEVD-Rh110, 20 µM; shares compounds with Apaf-1 inh; reconstituted apoptosome, caspase-3 DEVD-Rh110 fluorescence; inhibition, % at 20 µM; 1,800 tested, 25% active; AID 504614, 2011;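 active means mean inhibition of at least 40% at 20 µM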;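 further: plate controls were DMSO wells for no effect and DEVD-CHO caspase inhibitor control wells for full effect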
# Rh110 quench – Rh110 fluorescence interference by putative Apaf-1 inhibitors, confirmation, artefact control for Apaf-1 inhibitor project, biochemical, 20 µM | shares compounds with Apaf-1 inh | quenched caspase reaction | activation (fluorescence interference), % at 20 µM | 1,800 tested, under 10 active;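 active means signal rise of 40% or more at 20 µM, treated as a fluorescence artifact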
# Apaf1 inh interf – fluorescence interference of Apaf-1 inhibitor hits, dose response, artefact control for Apaf-1 inhibitor project; fluorescence interference counterscreen, Apaf-1 assay format; IC50, µM; AID 588538, 2011; 460 tested, under 10 active; shares compounds with Apaf-1 inh; call rule not given here
# Rin1 Abl conf – Rin1-Abl binding inhibitor retest, confirmation, biochemical, TR-FRET | shares compounds with Rin1-Abl PPI inh | purified proteins | inhibition, % at 7.35 µM | 1,300 tested, 49% active | AID 602124, 2011
# GFP quencher – GFP fluorescence inhibitors and quenchers, artefact control for Rin1-Abl interaction inhibitor project, biochemical. shares compounds with Rin1-Abl PPI inh. inhibitors/quenchers counterscreen. inhibition, % at 6.75 µM. 1,300 tested, 8.5% active;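 further: ABL1-eGFP fusion protein alone without its partner RIN1-SBP; 0% = protein with vehicle and 100% = wells lacking protein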
# * hit, by the source's call; / = no result shown. Rows were chosen to be rich in hits. Some 2.2% of all compounds tested hit in one or more screens of this group. Unless noted, no stated cut-off is given here; in the data, active means inhibition above about 6.5%; inactive means the rest.
SMILES,Rin1-Abl PPI inh,Apaf-1 inh,UBC13 inh,PAD4 FP inh,GSTO1 inh,UBC9 SUMO inh,PAD4 FP conf,others
Cc1ccccc1NC(=S)NCc1ccc2c(c1)cc(C)n2C,0,7,8,-2,3,12,/,
Cc1ccc(-c2csc(C(O)c3ccc(F)cc3)n2)cc1C (centres undefined),-2,/,/,/,/,/,/,
Cc1ccccc1Cn1c(C)c(C(=O)NCC(C)C)sc1=O,-1,/,/,/,/,/,/,
Cc1cccc(C)c1NC(=O)CSc1nnc(-c2ccco2)c(-c2ccco2)n1,-1,42*,-14,-4,58*,44,/,GSTO1 confirm=40*;Apaf-1 inh conf=27;Rh110 quench=2
O=c1[nH]c(Nc2ccccc2)cc2ccccc12,5.6*,96*,-43,65*,80*,84*,18*,GSTO1 confirm=47*;Apaf-1 inh conf=94*;Rh110 quench=-1;Apaf1 inh interf=>100;Rin1 Abl conf=2;GFP quencher=-2
Cc1cc(NC(=O)CCC(=O)N(c2ccccc2C)C(C(=O)NC2CCCC2)c2ccccc2)no1 (centres undefined),-5,12,6,-5,-2,-7,/,
Oc1cccc(/C=N/NC(=S)NCCN2CCOCC2)c1O,5.7*,3,-8,-4,88*,-33,/,GSTO1 confirm=58*;Rin1 Abl conf=0;GFP quencher=-3
CN(C)CCOC1c2ccccc2CCc2ccc3ccccc3c21 (centres undefined),-4,3,20,1,-1,/,/,
CCCN(C(=O)Cn1ncc2c([nH]c3ccccc32)c1=O)c1ccccc1C,3,10,0,0,-1,-2,/,
CCCCn1c(NS(=O)(=O)c2ccccc2)c(S(=O)(=O)c2ccc(C)cc2)c2nc3ccccc3nc21,22*,/,/,66*,92*,/,-5,GSTO1 confirm=83*;Rin1 Abl conf=11*;GFP quencher=-1
NS(=O)(=O)c1ccc(NC2=CC(=O)C(=O)c3ccccc32)cc1,1,95*,-93,28*,84*,/,62*,GSTO1 confirm=88*;Apaf-1 inh conf=98*;Rh110 quench=-2;Apaf1 inh interf=>100
COc1cccc(N=Nc2c(C)[nH]n(-c3ccccc3)c2=O)c1,-4,9,-34,-1,1,-1,/,
O=C(O)c1cccc(NC2=C(n3nnc4ccccc43)C(=O)c3ccccc3C2=O)c1,-6,58*,-42,5,62*,25,/,GSTO1 confirm=45*;Apaf-1 inh conf=64*;Rh110 quench=7;Apaf1 inh interf=>100
CC1=NN(c2ccc(C)cc2)C(=O)/C1=C\c1ccc(Br)s1,1,89*,-8,21*,40*,76*,40*,GSTO1 confirm=12;Apaf-1 inh conf=18;Rh110 quench=5
Cc1nnc(N/N=C/c2ccco2)n1N,0,-17,-8,23*,38*,15,-1,
Oc1ccc(/C=N/N=C/c2ccc(O)c(O)c2)cc1O,23*,-5,-11,3,39*,31,/,GSTO1 confirm=18;Rin1 Abl conf=57*;GFP quencher=16*
CCN(CC)c1ccc(C(=O)NNC(=O)C2CCN(c3ncnc4sc(C)c(C)c34)CC2)cc1,3,/,/,/,/,/,/,
Cc1[nH][nH]c(=O)c1C(c1ccc(-c2cccc(Cl)c2)o1)c1c(C)[nH][nH]c1=O,7.9*,87*,-15,44*,72*,88,36*,GSTO1 confirm=57*;Apaf-1 inh conf=41*;Rh110 quench=-2;Apaf1 inh interf=>100;Rin1 Abl conf=8.5*;GFP quencher=4
CCOC(=O)c1ccc(NC2=CC(=O)C(=O)c3ccccc32)cc1,-1,72*,-53,-11,77*,27,/,GSTO1 confirm=87*;Apaf-1 inh conf=88*;Rh110 quench=8;Apaf1 inh interf=>100
CCN(c1ccc(OC)cc1)S(=O)(=O)c1nnc(NC(=O)CC(C)C)s1,0,9,-3,4,-25,15,/,
C=CCN(c1ccccc1)S(=O)(=O)c1cccc(C(=O)NNC(=O)c2ccncc2)c1,-1,-2,-12,4,-2,/,/,
O=C(N/N=C/c1cccnc1)c1cc(O)c(O)c(O)c1,62*,2,-2,0,50*,-14,/,GSTO1 confirm=11;Rin1 Abl conf=74*;GFP quencher=21*
Cc1cc(C)c(C)c(S(=O)(=O)N2CCN(C(=O)C3CCC3)CC2)c1C,-3,3,0,2,5,/,/,
NC(=O)c1nsc(C(=O)N(Cc2ccco2)C(C(=O)NCc2ccc(F)cc2)c2ccc(O)cc2)c1N (centres undefined),-1,8,8,2,1,16,/,
COC(=O)c1ccc(-c2ccc(C(c3c(C)[nH][nH]c3=O)c3c(C)[nH][nH]c3=O)o2)cc1,7,44*,-59,-8,38*,28,/,GSTO1 confirm=34;Apaf-1 inh conf=42*;Rh110 quench=0;Apaf1 inh interf=>100
SMILES,Rin1-Abl PPI inh,Apaf-1 inh,UBC13 inh,PAD4 FP inh,GSTO1 inh,UBC9 SUMO inh,PAD4 FP conf,others
COc1cc(CCC(=O)Nc2cc(S(=O)(=O)N3CCOCC3)ccc2OC(C)C)cc(OC)c1OC,-3,/,/,/,/,/,/,
CCN(CC)C(=O)C1=C(C)N(Cc2ccc(C(C)(C)C)cc2)C(=O)C(CC(=O)NC2CCCC2)C1 (centres undefined),-2,/,/,/,/,/,/,
Clc1ccc(-n2ncc3c(N4CCCCCC4)ncnc32)cc1,2,4,20,5,-1,5,/,
CCNc1cccc2c1C(=O)N(C)C2=O,-7,-3,-4,-4,5,20,/,
C=CCOc1ccccc1CN1CCCN(C)CC1,3,-10,0,1,4,7,/,
O=C(OCc1cn([C@@H]2C[C@H](c3ccccc3)N(Cc3cccs3)C[C@H]2O)nn1)c1ccccc1,0,/,/,/,/,/,/,

# Screening data (PubChem)
